These results are taken from ChEMBL document CHEMBL1128367, “Synthesis of 4"-deoxy motilides: identification of a potent and orally active prokinetic drug candidate” (J Med Chem, 1995).

Data set [1] in a line: Oral bioavailability in dog. Type of data set: ADME, organism-based, Canis lupus familiaris. Conditions: in vivo. An outline of the steps:
(§1)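 Groups of fasted male/female beagle dogs received the lactobionate salt as a 2 mg/mL solution, at 0.5 mg/kg iv or 1 mg/kg po. Blood was sampled at set times over 12 h. Parent drug was extracted from alkalized plasma with EtOAc:hexane (1:1) and measured by reverse-phase HPLC (pH 6.9 phosphate mobile phase) with oxidative electrochemical detection. The assay was linear over 0-500 ng/mL, with LOQ ~7 ng/mL.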

Data set [2] can be described thus: Half life period after oral administration in the dog. Type of data set: ADME, organism-based, Canis lupus familiaris. As to conditions: in vivo. An outline of the steps: as §1
The species named for data set [3] is Oryctolagus cuniculus. Description: The compound was tested in vitro for prokinetic activity as smooth muscle contractility in isolated rabbit duodenum. Type of data set: functional, Muscle tissue.
Data set [4] can be described thus: Activity relative to erythromycin A.

Molecules are shown by their SMILES.

`CC[C@H]1OC(=O)[C@H](C)[C@@H](O[C@H]2C[C@@](C)(OC)[C@@H](O)[C@H](C)O2)[C@H](C)[C@@H](O[C@@H]2O[C@H](C)C[C@H](N(C)CC)[C@H]2O)[C@@]2(C)CC(C)=C(O2)[C@H](C)[C@@H](O)[C@]1(C)O` had a bioavailability in data set [1] of 1.4%. In data set [2], this molecule showed a half-life of 2.4 h. The molecule also gave a pED50 in data set [3] of 8.45. In data set [4], the Relative activity came to 2.6.
In data set [3], `CC[C@H]1OC(=O)[C@H](C)[C@@H](O[C@H]2C[C@@](C)(OC)C[C@H](C)O2)[C@H](C)[C@@H](O[C@@H]2O[C@H](C)C[C@H](N(C)C)[C@H]2O)[C@@]2(C)CC(C)=C(O2)[C@H](C)[C@@H](O)[C@H]1C` showed a pED50 of 11.26. Further, in data set [4], the Relative activity was determined as 5.41.
The like results for `CC[C@H]1OC(=O)[C@H](C)[C@@H](O[C@H]2C[C@@](C)(OC)C[C@H](C)O2)[C@H](C)[C@@H](O[C@@H]2O[C@H](C)C[C@H](NC)[C@H]2O)[C@@]2(C)CC(C)=C(O2)[C@H](C)[C@@H](O)[C@]1(C)O` were, in that order, 9.74 and 3.89.
In the same order, the values of `CC[C@H]1OC(=O)[C@H](C)[C@@H](O[C@H]2C[C@@](C)(OC)[C@@H](O)[C@H](C)O2)[C@H](C)[C@@H](O[C@@H]2O[C@H](C)C[C@H](N(C)C)[C@H]2O)[C@@]2(C)CC(C)=C(O2)[C@H](C)[C@@H](O)[C@]1(C)O` are 8.4 and 2.55.
In the same order, the values of `CC[C@H]1OC(=O)[C@H](C)[C@@H](O[C@H]2C[C@@](C)(OC)[C@@H](O)[C@H](C)O2)[C@H](C)[C@@H](O[C@@H]2O[C@H](C)C[C@H](N(C)C)[C@H]2O)[C@@]2(C)CC(C)=C(O2)[C@H](C)[C@@H](O)[C@H]1C` are 8.68 and 2.83.
Molecule `CC[C@H]1OC(=O)[C@H](C)[C@@H](O[C@H]2C[C@@](C)(OC)C[C@H](C)O2)[C@H](C)[C@@H](O[C@@H]2O[C@H](C)C[C@H](N(C)C)[C@H]2O)[C@@]2(C)CC(C)=C(O2)[C@H](C)[C@@H](O)[C@]1(C)O` came in with a pED50 in data set [3] of 8.41. The Relative activity in data set [4] is 2.56.
With `CC[C@H]1OC(=O)[C@H](C)[C@@H](O[C@H]2C[C@@](C)(OC)C[C@H](C)O2)[C@H](C)[C@@H](O[C@@H]2O[C@H](C)C[C@H](NC)[C@H]2O)[C@@]2(C)CC(C)=C(O2)[C@H](C)[C@@H](O)[C@H]1C`, the bioavailability in data set [1] amounted to 23.8%. In addition, the half-life in data set [2] is 2 h. For the same molecule, in data set [3], the pED50 is reported as above 12. The Relative activity in data set [4] was above 6.15.
With `CC[C@H]1OC(=O)[C@H](C)[C@@H](O[C@H]2C[C@@](C)(OC)[C@@H](O)[C@H](C)O2)[C@H](C)[C@@H](O[C@@H]2O[C@H](C)C[C@H](NC)[C@H]2O)[C@@]2(C)CC(C)=C(O2)[C@H](C)[C@@H](O)[C@]1(C)O`, the pED50 in data set [3] is given as 7.1. In data set [4], this molecule returned a Relative activity of 1.3.
As to `CC[C@H]1OC(=O)[C@H](C)[C@@H](O[C@H]2C[C@@](C)(OC)C[C@H](C)O2)[C@H](C)[C@@H](O[C@@H]2O[C@H](C)C[C@H](N(C)CC)[C@H]2O)[C@@]2(C)CC(C)=C(O2)[C@H](C)[C@@H](O)[C@H]1C` [ALEMCINAL], the bioavailability in data set [1] was 39%. In data set [2], this molecule gave a half-life of 5.5 h. Further, the pED50 in data set [3] is on record as above 12. In data set [4], this molecule returned a Relative activity above 6.15.
With `CC[C@H]1OC(=O)[C@H](C)[C@@H](O[C@H]2C[C@@](C)(OC)[C@@H](O)[C@H](C)O2)[C@H](C)[C@@H](O[C@@H]2O[C@H](C)C[C@H](N(C)C)[C@H]2O)[C@](C)(O)C[C@@H](C)C(=O)[C@H](C)[C@@H](O)[C@]1(C)O` [ERYTHROMYCIN], in data set [3], the pED50 worked out at 5.85.
As for `CC[C@H]1OC(=O)[C@H](C)[C@@H](O[C@H]2C[C@@](C)(OC)C[C@H](C)O2)[C@H](C)[C@@H](O[C@@H]2O[C@H](C)C[C@H](N(C)CC)[C@H]2O)[C@@]2(C)CC(C)=C(O2)[C@H](C)[C@@H](O)[C@]1(C)O`, the bioavailability in data set [1] turned out to be 2.7%. In addition, in data set [2], the half-life was 2.6 h. The pED50 in data set [3] was 11.15. The molecule also gave a Relative activity in data set [4] of 5.3.

The term bioavailability denotes the share of a dose that reaches the circulation, judged against a reference dose that is usually intravenous. Higher therefore signals much systemic uptake. By half-life is commonly meant how long it takes for the measured level to halve. A low value points to fast loss.
